The source of these data is ChEMBL document CHEMBL1137338, “Effects of substitution on 9-(3-bromo-4-fluorophenyl)-5,9-dihydro-3H,4H-2,6-dioxa-4- azacyclopenta[b]naphthalene-1,8-dione, a dihydropyridine ATP-sensitive potassium channel opener” (J Med Chem, 2006).

pEC50: −log10 of the molar value.

Sequence of Sulfonylurea receptor 2, Kir6.2 (Q14654 whole entry, canonical isoform): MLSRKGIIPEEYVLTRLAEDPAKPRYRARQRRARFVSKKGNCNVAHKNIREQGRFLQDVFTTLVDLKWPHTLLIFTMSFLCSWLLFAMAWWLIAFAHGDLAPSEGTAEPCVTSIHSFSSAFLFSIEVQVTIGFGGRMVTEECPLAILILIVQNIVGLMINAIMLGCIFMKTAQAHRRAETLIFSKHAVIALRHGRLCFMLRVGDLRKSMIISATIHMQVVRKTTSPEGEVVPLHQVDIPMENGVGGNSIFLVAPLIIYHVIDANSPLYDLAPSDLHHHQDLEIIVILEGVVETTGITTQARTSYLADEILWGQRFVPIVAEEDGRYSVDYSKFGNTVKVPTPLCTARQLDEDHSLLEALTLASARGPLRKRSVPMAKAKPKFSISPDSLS
Sequence of Sulfonylurea receptor 2, Kir6.2 (O60706 whole entry, canonical isoform): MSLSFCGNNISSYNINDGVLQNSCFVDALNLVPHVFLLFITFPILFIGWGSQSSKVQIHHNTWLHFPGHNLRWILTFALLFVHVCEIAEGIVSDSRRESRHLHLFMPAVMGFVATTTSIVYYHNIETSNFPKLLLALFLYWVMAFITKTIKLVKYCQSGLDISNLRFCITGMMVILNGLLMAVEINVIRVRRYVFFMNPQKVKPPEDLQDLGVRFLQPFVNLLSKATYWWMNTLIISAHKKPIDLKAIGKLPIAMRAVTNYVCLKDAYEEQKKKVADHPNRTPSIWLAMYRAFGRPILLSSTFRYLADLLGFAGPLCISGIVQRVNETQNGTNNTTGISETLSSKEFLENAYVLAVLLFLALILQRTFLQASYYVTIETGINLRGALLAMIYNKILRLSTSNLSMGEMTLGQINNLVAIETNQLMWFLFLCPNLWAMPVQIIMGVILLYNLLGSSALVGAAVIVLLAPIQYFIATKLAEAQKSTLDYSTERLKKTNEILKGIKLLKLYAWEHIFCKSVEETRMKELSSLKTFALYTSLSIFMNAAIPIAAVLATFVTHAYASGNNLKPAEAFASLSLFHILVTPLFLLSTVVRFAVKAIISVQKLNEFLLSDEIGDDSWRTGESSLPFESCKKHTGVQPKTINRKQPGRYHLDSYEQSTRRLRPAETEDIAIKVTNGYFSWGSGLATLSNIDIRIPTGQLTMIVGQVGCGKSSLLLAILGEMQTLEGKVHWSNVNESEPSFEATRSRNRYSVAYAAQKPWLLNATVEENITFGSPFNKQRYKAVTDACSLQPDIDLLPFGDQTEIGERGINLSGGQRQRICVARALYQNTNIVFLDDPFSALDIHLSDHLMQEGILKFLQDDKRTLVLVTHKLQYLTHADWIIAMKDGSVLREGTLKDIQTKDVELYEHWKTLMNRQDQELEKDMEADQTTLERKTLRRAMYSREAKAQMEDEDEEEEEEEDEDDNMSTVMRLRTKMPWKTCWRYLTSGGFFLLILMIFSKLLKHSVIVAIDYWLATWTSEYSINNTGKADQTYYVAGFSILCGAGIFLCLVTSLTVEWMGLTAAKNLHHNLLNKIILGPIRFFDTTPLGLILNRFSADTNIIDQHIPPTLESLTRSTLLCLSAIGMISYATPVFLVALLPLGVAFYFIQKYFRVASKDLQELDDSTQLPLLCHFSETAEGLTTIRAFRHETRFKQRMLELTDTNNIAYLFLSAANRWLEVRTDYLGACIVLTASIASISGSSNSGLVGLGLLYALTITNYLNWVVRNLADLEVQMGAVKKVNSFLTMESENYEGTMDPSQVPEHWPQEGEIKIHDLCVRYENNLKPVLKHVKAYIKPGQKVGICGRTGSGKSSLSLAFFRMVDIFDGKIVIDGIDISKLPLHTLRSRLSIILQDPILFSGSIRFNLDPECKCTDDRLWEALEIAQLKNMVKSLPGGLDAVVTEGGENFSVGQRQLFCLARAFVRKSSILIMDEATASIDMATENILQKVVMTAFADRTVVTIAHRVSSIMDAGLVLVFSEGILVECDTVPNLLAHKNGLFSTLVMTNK

The first assay has as its target Sulfonylurea receptor 2, Kir6.2 (Homo sapiens, UniProt O60706+Q14654). In words: Ability to open human urinary bladder Kir6.2 channel containing SUR2B in Ltk cells by FLIPR assay. The format is functional, cell-based. In short, it runs like this: (§1)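 Ltk- cells stably transfected with the Kir6.2/SUR2B exon 17- splice variant. Membrane potential was followed with DiBAC dye in a 96-well cell-based kinetic fluorescence (FLIPR) assay. The highest concentration tested was 10 µM. Each compound's maximal fluorescence response was expressed as % of the response to the reference opener.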
By pEC50 is commonly meant the EC50 on a negative log10 scale, so that one unit is a factor of ten. Read a high pEC50 as a small EC50. Molecule `CCC[C@H]1OC(O)=C2C1=NC1=C(C(=O)COC1)[C@H]2c1ccc(Br)c(Br)c1` (stereo in doubt; 45b) showed a pEC50 of 6.90.

In turn, `CCC[C@H]1OC(O)=C2C1=NC1=C(C(=O)COC1)[C@H]2c1ccc(C)c(Br)c1` (stereo in doubt; 46a) had a pEC50 of 5.46. In turn, `CCC[C@H]1OC(O)=C2C1=NC1=C(C(=O)COC1)[C@H]2c1ccc(C)c(Br)c1` (stereo in doubt; 46b) had a negative logarithm of the EC50 (pEC50) of 6.66. On to `CC[C@@H]1OCC(O)=C2C1=NC1=C(C(=O)COC1)[C@H]2c1ccc(F)c(Br)c1` (stereo in doubt; 70a), for which the negative-log EC50 (pEC50) was 6.78. On the same count and under the same terms, in the case of `CC[C@@H]1OCC(O)=C2C1=NC1=C(C(=O)COC1)[C@H]2c1ccc(F)c(Br)c1` (stereo in doubt; 70b) it was 7.70. As to `CC[C@H]1OCC(O)=C2C1=NC1=C(C(=O)COC1)[C@H]2c1ccc(F)c(Br)c1` (stereo in doubt; 71b), the negative-log EC50 (pEC50) is less than 5.00. The same measure, in the same setting: in the case of `CC[C@H]1OCC(O)=C2C1=NC1=C(C(=O)COC1)[C@H]2c1ccc(F)c(Cl)c1` (stereo in doubt; 72a) it was 5.44. Regarding `CC[C@H]1OCC(O)=C2C1=NC1=C(C(=O)COC1)[C@H]2c1ccc(F)c(Cl)c1` (stereo in doubt; 72b), the negative logarithm of the EC50 (pEC50) was less than 5.00.

Molecule `CC[C@H]1OCC(O)=C2C1=NC1=C(C(=O)COC1)[C@H]2c1ccc(F)c(I)c1` (stereo in doubt; 73a) showed a pEC50 of 5.89. Same read-out and setting: then `CC[C@H]1OCC(O)=C2C1=NC1=C(C(=O)COC1)[C@H]2c1ccc(F)c(I)c1` (stereo in doubt; 73b), with 5.53. Still for that read-out and setting: then `CC[C@H]1OCC(O)=C2C1=NC1=C(C(=O)COC1)[C@H]2c1ccc(Cl)c(Cl)c1` (stereo in doubt; 74a), with 6.33; and `CC[C@H]1OCC(O)=C2C1=NC1=C(C(=O)COC1)[C@H]2c1ccc(Cl)c(Br)c1` (stereo in doubt; 75a), with 6.12. The same measure, in the same setting: then `CC[C@H]1OCC(O)=C2C1=NC1=C(C(=O)COC1)[C@H]2c1ccc(Cl)c(Br)c1` (stereo in doubt; 75b), with 5.26; and `CC[C@H]1OCC(O)=C2C1=NC1=C(C(=O)COC1)[C@H]2c1ccc(Br)c(Cl)c1` (stereo in doubt; 76a), with 5.79; and `CC[C@H]1OCC(O)=C2C1=NC1=C(C(=O)COC1)[C@H]2c1ccc(Br)c(Br)c1` (stereo in doubt; 77a), with 6.51. `CC[C@H]1OCC(O)=C2C1=NC1=C(C(=O)COC1)[C@H]2c1ccc(Br)c(Br)c1` (stereo in doubt; 77b): the negative-log EC50 (pEC50) was 6.37. Still for that read-out and setting: then `CC[C@H]1OCC(O)=C2C1=NC1=C(C(=O)COC1)[C@H]2c1ccc(C)c(Br)c1` (stereo in doubt; 78a), with 6.14; and `CC[C@H]1OCC(O)=C2C1=NC1=C(C(=O)COC1)[C@H]2c1ccc(C)c(Br)c1` (stereo in doubt; 78b), with 5.25.

The next assay addresses Sulfonylurea receptor 2, Kir6.2 (Homo sapiens) (UniProt Q14654+O60706). In words: Ability to open human urinary bladder Kir6.2 containing SUR2B in Ltk cells by FLIPR assay relative to P1075. The format is functional, cell-based. Put shortly:
as §1
`CCCC[C@H]1OC(O)=C2C1=NC1=C(C(=O)COC1)[C@H]2c1ccc(F)c(Br)c1` (racemic) showed an Efficacy of 61%. Same read-out and setting: in the case of `CCC[C@@H]1OC(O)=C2C1=NC1=C(C(=O)COC1)[C@H]2c1ccc(F)c(Br)c1` (racemic) it was 90%; in that of `CCC[C@H]1OC(O)=C2C1=NC1=C(C(=O)COC1)[C@H]2c1ccc(Br)c(Br)c1` (racemic), 119%. On to `CCC[C@H]1OC(O)=C2C1=NC1=C(C(=O)COC1)[C@H]2c1ccc(Br)c(Cl)c1` (racemic), for which the Efficacy turned out to be 97%. The molecule `CCC[C@H]1OC(O)=C2C1=NC1=C(C(=O)COC1)[C@H]2c1ccc(C)c(Br)c1` (racemic) returned an Efficacy of 104%. As for `CCC[C@H]1OC(O)=C2C1=NC1=C(C(=O)COC1)[C@H]2c1ccc(Cl)c(Br)c1` (racemic), the Efficacy turned out to be 120%. Turning to `CCC[C@H]1OC(O)=C2C1=NC1=C(C(=O)COC1)[C@H]2c1ccc(Cl)c(Cl)c1` (racemic), the Efficacy was 95%.

Molecule `CCC[C@H]1OC(O)=C2C1=NC1=C(C(=O)COC1)[C@H]2c1ccc(F)c(Cl)c1` (racemic) returned an Efficacy of 42%. Same read-out and setting: in the case of `CCC[C@H]1OC(O)=C2C1=NC1=C(C(=O)COC1)[C@H]2c1ccc(F)c(I)c1` (racemic) it was 105%; in that of `CC[C@@H]1OC(O)=C2C1=NC1=C(C(=O)COC1)[C@H]2c1ccc(F)c(Br)c1` (racemic), 74%; in that of `CC[C@@H]1OCC(O)=C2C1=NC1=C(C(=O)COC1)[C@H]2c1ccc(F)c(Br)c1` (racemic), 60%. The same measure, in the same setting: in the case of `CC[C@H]1OC(O)=C2C1=NC1=C(C(=O)C(C)(C)OC1)[C@H]2c1ccc(F)c(Br)c1` (racemic) it was 70%. On the same count and under the same terms, in the case of `CC[C@H]1OC(O)=C2C1=NC1=C(C(=O)COC1(C)C)[C@H]2c1ccc(F)c(Br)c1` (racemic) it was 48%; in that of `CC[C@H]1OCC(O)=C2C1=NC1=C(C(=O)COC1)[C@H]2c1ccc(Br)c(Br)c1` (racemic), 76%; in that of `CC[C@H]1OCC(O)=C2C1=NC1=C(C(=O)COC1)[C@H]2c1ccc(Br)c(Cl)c1` (racemic), 46%. In turn, `CC[C@H]1OCC(O)=C2C1=NC1=C(C(=O)COC1)[C@H]2c1ccc(C)c(Br)c1` (racemic) returned an Efficacy of 70%. As for `CC[C@H]1OCC(O)=C2C1=NC1=C(C(=O)COC1)[C@H]2c1ccc(Cl)c(Br)c1` (racemic), the Efficacy was found to be 70%. As to `CC[C@H]1OCC(O)=C2C1=NC1=C(C(=O)COC1)[C@H]2c1ccc(F)c(I)c1` (racemic), the Efficacy was 47%. Same read-out and setting: in the case of `COC[C@H]1OC(O)=C2C1=NC1=C(C(=O)COC1)[C@H]2c1ccc(F)c(Br)c1` (racemic) it was 103%. `C[C@@H]1OC(O)=C2C1=NC1=C(C(=O)COC1)[C@H]2c1ccc(F)c(Br)c1` (racemic): the Efficacy was 100%. Same read-out and setting: then `C[C@@H]1OCC2=C(C1=O)[C@@H](c1ccc(F)c(Br)c1)C1=C(O)OCC1=N2` (racemic), with 81%; and `C[C@@H]1OCC2=C(C1=O)[C@H](c1ccc(F)c(Br)c1)C1=C(O)OCC1=N2` (racemic), with 104%; and `C[C@H]1OC(O)=C2C1=NC1=C(C(=O)COC1)[C@H]2c1ccc(F)c(Br)c1` (racemic), with 75%. In the case of `CC1(C)OCC2=C(C1=O)C(c1ccc(F)c(Br)c1)C1=C(O)OCC1=N2` (single isomer, unassigned; (+)), the Efficacy was 104%. With `O=C1COCC2=C1C(c1ccc(F)c(Br)c1)C1=C(O)OCC1=N2` (stereo in doubt; 6), the Efficacy turned out to be 92%.

In the case of `C[C@@H]1OCC2=C(C1=O)[C@@H](c1ccc(F)c(Br)c1)C1=C(O)OCC1=N2` (stereo in doubt; 7b), the Efficacy is 94%. On the same count and under the same terms, then `CC1(C)OCC2=C(C1=O)C(c1ccc(F)c(Br)c1)C1=C(O)OCC1=N2` (stereo in doubt; 9), with 86%. Still for that read-out and setting: then `CC1(C)OCC2=C(C1=O)C(c1ccc(F)c(Br)c1)C1=C(O)OCC1=N2` (stereo in doubt; 9b), with 77%; and `C[C@@H]1OC(O)=C2C1=NC1=C(C(=O)COC1)[C@H]2c1ccc(F)c(Br)c1` (stereo in doubt; 17b), with 89%. For the molecule `C[C@H]1OC(O)=C2C1=NC1=C(C(=O)COC1)[C@H]2c1ccc(F)c(Br)c1` (stereo in doubt; 18a), the Efficacy is 86%.

On to `C[C@H]1OC(O)=C2C1=NC1=C(C(=O)COC1)[C@H]2c1ccc(F)c(Br)c1` (stereo in doubt; 18b), for which the Efficacy is 85%.
